According to ChEMBL document CHEMBL4431364, “Discovery and synthetic optimization of a novel scaffold for hydrophobic tunnel-targeted autotaxin inhibition” (Bioorg Med Chem, 2016):

Molecular target: Autotaxin (Homo sapiens, UniProt Q13822)
Experiment: Inhibition of C-terminal FLAG tagged human recombinant ATX expressed in insect sf9 cells at 10 uM using FS-3 as substrate measured every 2 mins for 60 mins by FRET assay
In short: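 10 μM compound with 10 nM human FLAG-fusion ATX in pH 8.0 Tris buffer (30 μM BSA, 1 mM CaCl2, 1 mM MgCl2, 5 mM KCl, 140 mM NaCl) and 1 μM FS-3. Fluorescence at ex 485/em 520 nm read every 2 min for 60 min at 37 °C. Normalized to no-ATX (0%) and ATX without compound (100%). Triplicate.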

SMILES	inhibition [%]
Cc1cc(C(=O)CSc2ccc(Cl)cc2)cc(C)c1OC(=O)N(C)C	6.06
CC(C)COc1cnc(SSc2ncc(OCC(C)C)cn2)nc1	20.6
CCCCOCCCNc1cc(-c2cccc(C)c2)ncn1	9.16
Cc1ccc2cc3c(nc2c1)sc1c(SCC(=O)NCc2ccco2)ncnc13	13.4
CCCCOc1ccc(S(=O)(=O)N2CC(NCc3ccco3)CC2C(=O)CNO)cc1 (stereo not drawn)	38
O=C(c1ccco1)N1CCN(C(=O)C2CCCN2C(=O)CC2C=CCC2)CC1 (stereo not drawn)	5.7
CC[n+]1c(Cc2nn3c(C)cc(C)nc3[n+]2CC)nn2c(C)cc(C)nc21	2.48
Cc1c(Cl)c(-c2nnc(NCC(C)C)s2)nn1C	7.92
COC(CNCc1cc(Cl)c(CNCC(OC)OC)cc1Cl)OC	18.6
CCOc1ccc(N2C(=O)/C(=C3\C(=O)Nc4ccc(Br)cc43)SC2=S)cc1	-3.35
CON1CC/C(=C\c2cc(C(C)(C)C)c3c(c2)C(C)(C)CO3)C1=O	30.3
CCOC(=O)c1c(C)[nH]c(C(=O)OCC(=O)NCc2ccco2)c1C	15.6
Cc1cc(C)c(C)c(S(=O)(=O)N2CCN(c3ncnc4sc(C)c(C)c34)CC2)c1C	19.8
Cc1ccccc1Nc1nc(C2(C)CC3(CC(COCC(C)C)OC3=O)C(=O)O2)cs1 (stereo not drawn)	40.8
CCCC#CC(=O)NCC(=O)Nc1ccc2c3c(cccc13)-c1ccccc1-2	6.06
COC(=O)c1sc(NC(=O)c2cc(C)ccc2Cl)c(C#N)c1C	-2.35
CC(C)(C)c1ccc(NC(=O)COC(=O)c2ccc([N+](=O)[O-])s2)cc1	10.7
Cc1cc(C(F)(F)F)nc2sc3c(c12)NC(c1c(Br)cnn1C)NC3=O (stereo not drawn)	-1.36
CC(C)/C=C/C(=O)N1CCN(C(=O)C2CCC3C4CC=C5CC(O)CCC5(C)C4CCC23C)CC1 (stereo not drawn)	13.3
Cn1cc(Cl)c(C2NN=C(SCC(=O)Nc3ccc(C(C)(C)C)cc3)S2)n1 (stereo not drawn)	43.4

Second part, the compound after the results:

inhibition [%]	SMILES
4.63	Cc1cc(OCC(=O)Nc2ccc(-c3nc4ncccc4o3)cc2)ccc1Cl
15.2	O=C(COc1ccccc1F)N1CCN(c2cccc([N+](=O)[O-])c2)CC1
10.5	C=C(C)c1cccc(C(C)(C)NC(=O)N2CCN(C(=O)OCC)CC2)c1
35.2	O=C(COc1ccccc1F)N1CCN(c2ccc([N+](=O)[O-])cc2)CC1
6.1	O=C(O)c1ccc(N2CCN(C(=O)COc3ccccc3F)CC2)cc1
-0.74	COc1ccccc1N1CCN(/N=C(\C)c2ccc3ccccc3c2)CC1
-2.55	COc1ccc(/C=N/c2cc(C)ccc2C)cc1OC
9.03	Clc1ccc(Cl)c2c1CC(N1CCN(c3ncccn3)CC1)S2 (stereo not drawn)
34.7	CCc1ccc(OCC(=O)Nc2ccc(-c3nc4ccccc4o3)cc2)cc1
9.17	CSc1cccc2c(C)cc(N3CCN(c4ccc(F)cc4)CC3)nc12
0.32	COc1ccc(C(=O)Oc2c(Br)cc(Br)c3cccnc23)cc1
46.1	O=C(COc1ccccc1Cl)N1CCN(c2ccc([N+](=O)[O-])cc2)CC1
43	O=C(O)c1ccc(N2CCN(C(=O)COc3cccc(C(F)(F)F)c3)CC2)cc1
32.3	O=C(O)c1ccc(N2CCN(C(=O)COc3cccc(F)c3)CC2)cc1
4.83	COc1ccc(N2C(=O)/C(=C/c3ccc(O)c([N+](=O)[O-])c3)SC2=S)cc1
1.44	Cc1nn(-c2ccccc2)c(O)c1/N=C1\C(=O)N(C)c2ccc(Br)cc21
32.5	CC(C)(C)CN(Cc1cccc(CN)c1)C(=O)c1ccc(-c2ccccc2)nc1
19.8 to 42.8	CC(C)(C)CN(Cc1cccc(CN)c1)C(=O)c1ccc(-c2ccc(F)cc2)nc1
12.1	CC(C)c1ccc(NC(=O)c2cc([N+](=O)[O-])ccc2Cl)cc1
14.2	CCN1CCN(c2cc(C)c3ccc(Cl)cc3n2)CC1
8.67	Cc1ccc(SCC(=O)Nc2ccc(C(=O)NC(C)(C)C)cc2)cc1
46.4	C=C(Br)C(=O)N1CCN(C(=O)CCSc2ccc3ccccc3c2)CC1
13.4	O=S(=O)(c1cc(-c2ccon2)cs1)N1CCN(Cc2ccc3c(c2)OCO3)CC1
